Data published in ChEMBL document CHEMBL4184113, “Synthesis and PGE2 inhibitory activity of novel diarylheptanoids” (Bioorg Med Chem Lett, 2018).
Active and inactive are the calls of the source. The rule behind the calls is not given here.

Legend:
Homo sapiens = organism: Homo sapiens; experiment: Inhibition of TNFalpha-induced NFkappaB activation (unknown origin) expressed in mouse 3T3L1 cells at 10 ng/µl by luciferase reporter gene assay
3T3-L1 = experiment: Cytotoxicity against mouse 3T3L1 cells assessed as reduction in cell viability at 10 ng/ml after 6 hrs by alamar blue assay; type: cell-based; conditions: 3t3-l1, 6 h
[1] = molecular target: T1, Prostaglandin E synthase (Mus musculus) (UniProt Q9JM51); experiment: (§1) Inhibition of mPGES1 in mouse 3T3L1 cells assessed as reduction in PGE2 production after 1 hr by ELISA; type: cell-based
T1 sequence (whole entry): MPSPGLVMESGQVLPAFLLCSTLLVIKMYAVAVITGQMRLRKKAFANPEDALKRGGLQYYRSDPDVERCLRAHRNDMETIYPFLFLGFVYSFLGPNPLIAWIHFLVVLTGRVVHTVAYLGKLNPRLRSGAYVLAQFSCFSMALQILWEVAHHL
In short: (§2)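 3T3 cells were treated at four doses and secreted PGE2 was measured by ELISA. IC50 was obtained by four-parameter logistic fit.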

Prostaglandin E synthase = molecular target: T2, Prostaglandin E synthase (Mus musculus, UniProt Q9JM51); experiment: as §1; type: cell-based
T2 sequence (Q9JM51 whole entry): T1 sequence (whole entry)
In short: as §2

[2] = molecular target: T1, Prostaglandin E synthase (Mus musculus); experiment: Inhibition of mPGES1 in mouse 3T3L1 cells assessed as reduction in PGE2 production at 1 to 10 ng/ml after 1 hr by ELISA; type: cell-based
In short: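 3T3 cells were treated with compound at 1 and 10 ng/ml. Culture media were collected and secreted PGE2 was measured by ELISA.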

[3] = molecular target: T1, Prostaglandin E synthase (Mus musculus); experiment: Inhibition of mPGES1 in mouse 3T3L1 cells assessed as reduction in PGE2 production at 10 ng/ml after 1 hr by ELISA relative to control; values are per cent of control

SMILES	inhibition (Homo sapiens)	Activity (3T3-L1)	inhibition [1]	IC50 (Prostaglandin E synthase) [µM]	also measured
COc1cc(/C=C/C(=O)CC(=O)/C=C/c2ccc(O)c(OC)c2)ccc1O	Active				
COc1ccc(C/C=C/Cc2ccc(OC)cc2)cc1		Non-Toxic	Dose-dependent effect	12	
COc1ccc(CCCCCCCc2ccccc2O)cc1					inhibition [2]: inactive
COc1ccc(CCCCc2ccc(OC)cc2)cc1	inactive		Dose-dependent effect		
COc1ccc(C/C=C/CCCCc2ccc(O)cc2)cc1OC		Non-Toxic	Dose-dependent effect	1.7	
COc1ccc(CCCCCCCc2ccc(O)cc2)cc1	inactive				
COc1ccc(CCCCCCCc2ccc(O)cc2)cc1OC		Non-Toxic	Dose-dependent effect	29	residual activity [3]: 33%
COc1ccc(C/C=C/CCCCc2ccccc2O)cc1	inactive				inhibition [2]: Active
COc1ccc(C/C=C/CCCCc2ccccc2O)cc1OC	inactive				
COc1ccc(CCCCCCCc2ccccc2O)cc1OC	inactive	Non-Toxic	Dose-dependent effect	17	
COc1ccc(C/C=C/CCCCc2ccc(O)cc2)cc1					inhibition [2]: inactive
